{"source": "ChEMBL document CHEMBL1909561", "about": "“Stable and orally bio-available pro-drugs of CPS11” (Bioorg Med Chem Lett, 2011)", "key": {"[1]": {"assay": "Aqueous solubility of the compound after 8 hrs by UV spectroscopy", "format": "physicochemical"}, "[2]": {"assay": "Stability of the compound assessed as purity after 2 months by HPLC method (reference value: 99.3%)", "format": "physicochemical", "details": "1461 h"}, "[3]": {"assay": "Stability of the compound in aqueous solution after 8 hrs", "format": "physicochemical", "details": "buffer", "procedure,_shortened": "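Stability followed in aqueous solution over 8 h.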"}, "[4]": {"assay": "(§1) Antiproliferative activity against human ECV304 cells assessed as growth inhibition after 72 hrs by MTT assay", "format": "cell-based, ECV-304", "details": "human, ECV304 cells; read-out: GI", "procedure,_shortened": "(§2)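 ECV-304 grown in RPMI 1640 with 10% bovine serum, seeded 6000 cells/well and left to attach overnight at 37 °C, 5% CO₂. Medium then replaced by fresh medium with 1% FBS plus test agent or DMSO vehicle for 72 h. MTT added for a further 4 h, absorbance read at 535 nm. Duplicate wells, three independent repeats.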"}, "HUVEC [5]": {"tested_on": "HUVEC", "assay": "Antiproliferative activity against human HUVEC assessed as tube formation at 195 uM after 24 hrs", "format": "cell-based", "procedure,_shortened": "(§3)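 HUVECs in M199 with 20% bovine serum and 20 ng/mL bFGF, seeded at 20,000 cells/well onto Matrigel that had gelled 30 min at 37 °C, left to attach overnight. Medium changed to one containing test agent or vehicle (0.5% DMSO) and cultured 24 h at 37 °C, 5% CO₂. Each well photographed and counted.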"}, "HUVEC [6]": {"tested_on": "HUVEC", "assay": "Antiproliferative activity against human HUVEC at 195 uM after 24 hrs", "format": "cell-based", "procedure,_shortened": "as §3"}, "ECV-304": {"tested_on": "ECV-304", "assay": "as §1", "format": "cell-based", "details": "for IC50: Homo sapiens, ECV-304, 72 h; for growth inhibition (GI): human, ecv-304, 72 h", "procedure,_shortened": "as §2"}, "MX1 [7]": {"tested_on": "MX1", "assay": "Antitumor activity against human MX1 cells xenografted in mouse at 65 mg/kg, ip for 5 days", "format": "functional, organism-based", "parameters": "dose 65 mg/kg", "procedure,_shortened": "(§4)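 Mice implanted subcutaneously in the right flank with 1–2 mm³ MX-1 tumor fragments. Dosing began on day 7, at about 200 mm³ tumor size. Five mice per group: vehicle; 65 mg/kg once daily for five consecutive days; or that regimen plus Taxol 5 mg/kg iv once on day 7. Read-outs were tumor growth inhibition rate, survival and body weight.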"}, "MX1 [8]": {"tested_on": "MX1", "assay": "Potentiation of taxol-induced antitumor activity against human MX1 cells xenografted in mouse at 65 mg/kg, ip for 5 days co-administered with taxol at 5 mg/kg, iv on day 7 post challenge", "format": "functional, organism-based", "procedure,_shortened": "as §4"}, "[9]": {"assay": "Stability of the compound after 1 month by HPLC method (reference value: 91.6%)", "format": "physicochemical", "details": "read-out: Stability"}, "[10]": {"assay": "Toxicity in ip dosed nude mouse administered for 2 weeks", "format": "organism-based", "details": "in vivo"}, "PC-3": {"tested_on": "PC-3", "assay": "Antitumor activity against human PC3 cells in xenograft model", "format": "functional"}, "[11]": {"assay": "Antitumor activity against human Lung cancer cells in metastasis model", "format": "functional, Cancer cell lines"}, "MX1 [12]": {"tested_on": "MX1", "assay": "Antitumor activity against human MX1 cells implanted subcutaneously in mouse at 5 mg/kg, iv administered on day 7 post challenge", "format": "functional", "procedure,_shortened": "as §4"}, "Mus musculus [13]": {"tested_on": "Mus musculus", "assay": "Toxicity in mouse assessed as body weight loss at 65 mg/kg, ip for 5 days co-administered with taxol at 5 mg/kg, iv on day 7 post challenge", "format": "organism-based", "details": "in vivo, 120 h", "procedure,_shortened": "(§5)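 Mice bearing MX-1 human breast tumour fragments (1–2 mm³, implanted subcutaneously in the right flank), five per group. Treatment began on day 7 after inoculation, at a tumour size of about 200 mm³. Groups received vehicle, test compound at 65 mg/kg once daily for five consecutive days, or the same schedule plus Taxol 5 mg/kg iv once on day 7. Survival and body weight loss were monitored.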"}, "Mus musculus [14]": {"tested_on": "Mus musculus", "assay": "Toxicity in mouse assessed as mouse survival at 65 mg/kg, ip for 5 days co-administered with taxol at 5 mg/kg, iv on day 7 post challenge", "format": "organism-based", "details": "in vivo, 120 h", "procedure,_shortened": "as §5"}, "[15]": {"assay": "Stability of the compound assessed as purity after 2 months by HPLC method (reference value: 98.9%)", "format": "physicochemical", "details": "1461 h"}, "[16]": {"assay": "Bioavailability in intragastrically administered rat", "format": "ADME, organism-based", "details": "in vivo, po", "procedure,_shortened": "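Single intragastric dose given to rats; oral bioavailability determined.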"}, "Rattus norvegicus": {"tested_on": "Rattus norvegicus", "assay": "Prodrug activation in IV dosed rat assessed as formation of CPS11", "format": "organism-based", "details": "in vivo"}}, "note": "The source made the active and inactive calls. No cut-off for these calls is given here."}
{"smiles": "Cl.O=C(OCN1C(=O)CCC(N2C(=O)c3ccccc3C2=O)C1=O)c1cccnc1", "note": "(stereo not drawn)", "values": [{"measurement": "solubility at 8 h", "setting": "[1]", "result": 1480, "unit": "µg/mL"}, {"measurement": "Stability", "setting": "[2]", "result": "Stable"}, {"measurement": "Stability", "setting": "[3]", "result": "Stable"}]}
{"smiles": "O=C1CCC(N2C(=O)c3ccccc3C2=O)C(=O)N1", "note": "(stereo not drawn) [THALIDOMIDE]", "values": [{"measurement": "inhibition at 72 h", "setting": "[4]", "result": 40, "unit": "%"}, {"measurement": "Activity", "setting": "HUVEC [5]", "result": 53, "unit": "%"}]}
{"smiles": "O=C(OCN1C(=O)CCC(N2C(=O)c3ccccc3C2=O)C1=O)c1cccnc1", "note": "(stereo not drawn) [listing 1 of 2 here]", "values": [{"measurement": "Activity", "setting": "HUVEC [6]", "result": 88, "unit": "%"}, {"measurement": "IC50", "setting": "ECV-304", "result": 120, "unit": "nM"}, {"measurement": "growth inhibition (GI)", "setting": "ECV-304", "result": "Dose-dependent effect"}]}
{"smiles": "O=C(OCN1C(=O)CCC(N2C(=O)c3ccccc3C2=O)C1=O)c1cccnc1", "note": "(stereo not drawn) [listing 2 of 2 here]", "values": [{"measurement": "Activity", "setting": "MX1 [7]", "result": "inactive"}, {"measurement": "Activity", "setting": "MX1 [8]", "result": "Active"}]}
{"smiles": "O=C(OCN1C(=O)CCC(N2C(=O)c3ccccc3C2=O)C1=O)c1ccccn1", "note": "(stereo not drawn)", "values": [{"measurement": "Activity", "setting": "HUVEC [6]", "result": 88, "unit": "%"}, {"measurement": "IC50", "setting": "ECV-304", "result": 100, "unit": "nM"}, {"measurement": "growth inhibition (GI)", "setting": "ECV-304", "result": "Dose-dependent effect"}]}
{"smiles": "O=C(OCN1C(=O)CCC(N2C(=O)c3ccccc3C2=O)C1=O)c1ccncc1", "note": "(stereo not drawn)", "values": [{"measurement": "Activity", "setting": "HUVEC [6]", "result": 88, "unit": "%"}, {"measurement": "IC50", "setting": "ECV-304", "result": 180, "unit": "nM"}, {"measurement": "growth inhibition (GI)", "setting": "ECV-304", "result": "Dose-dependent effect"}]}
{"smiles": "O=C1CCC(N2C(=O)c3ccccc3C2=O)C(=O)N1CO", "note": "(stereo not drawn)", "values": [{"measurement": "remaining at 730.5 h", "setting": "[9]", "result": 58.9, "unit": "%"}, {"measurement": "MTD at 336 h", "setting": "[10]", "result": 100, "unit": "mg/kg"}, {"measurement": "inhibition (INH)", "setting": "PC-3", "result": 90, "unit": "%"}, {"measurement": "inhibition (INH)", "setting": "[11]", "result": 87, "unit": "%"}]}
{"smiles": "CC(=O)O[C@H]1C(=O)[C@@]2(C)[C@H]([C@H](OC(=O)c3ccccc3)[C@]3(O)C[C@H](OC(=O)[C@H](O)[C@@H](NC(=O)c4ccccc4)c4ccccc4)C(C)=C1C3(C)C)[C@]1(OC(C)=O)CO[C@@H]1C[C@@H]2O", "note": "[PACLITAXEL]", "values": [{"measurement": "Activity", "setting": "MX1 [12]", "result": 33.1, "unit": "%"}]}
{"smiles": "O=C(OCN1C(=O)CCC(N2C(=O)c3ccccc3C2=O)C1=O)c1cccnc1.O=S(=O)(O)c1ccccc1", "note": "(stereo not drawn)", "values": [{"measurement": "Activity", "setting": "Mus musculus [13]", "result": "Non-toxic"}, {"measurement": "Activity", "setting": "Mus musculus [14]", "result": "Non-toxic"}, {"measurement": "Stability", "setting": "[15]", "result": "Stable"}, {"measurement": "solubility at 8 h", "setting": "[1]", "result": 840, "unit": "µg/mL"}, {"measurement": "bioavailability", "setting": "[16]", "result": 60.7, "unit": "%"}, {"measurement": "Activity", "setting": "Rattus norvegicus", "result": "Active"}, {"measurement": "Stability", "setting": "[3]", "result": "Stable"}]}
